The source of these data is PubChem BioAssay AID504383 (The Scripps Research Institute Molecular Screening Center, 2011).

Out of some 2,500 compounds screened, about 1,200 (48%) were called active.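 Rule for the calls: active = mean activation above the low control average plus 3 SD, as set in the primary screen (cut at about 12% in these data); inactive = the rest.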 The set was probably picked from earlier hits. The list shows a part of the results.

This test has as its target Troponin I, cardiac muscle (Homo sapiens) + Troponin T, cardiac muscle (Homo sapiens) + Troponin C, slow skeletal and cardiac muscles (Homo sapiens) (UniProt P19429+P45379+P63316). Description: calcium sensitizers of cardiac thin filaments – biochemical, IANBD-TnC fluorescence, triplicate, confirmation (AID 504383).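 Note: 0% = DMSO at 0.472 mM calcium and 100% = DMSO at 2.9 mM calcium.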 The settings on record: IANBD-labeled cardiac RTF, Ca2+ sensitivity fluorescence; at 7.2 µM; hits give high values; scaled from EC20 to saturating calcium; tested at EC20 calcium, 0.472 mM. An outline of the steps: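 material = labelled regulated thin filaments | probe or stimulus = Ca2+ 0.472 mM, EC20 level | dosing = single nominal compound dose of 7.2 µM | schedule = 15 min at 25 °C | signal = fluorescence intensity of labelled filaments | evaluation = fluorescence gain scaled between EC20 and EC100 calcium controls | benchmarks = low control EC20 calcium, high control EC100 calcium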
Regarding `COc1ccc(C2c3ccc(O)cc3Oc3ncn(CCN4CCOCC4)c(=N)c32)cc1OC` (stereo unspecified), the activation is 23% (active).

With `CCCc1cc(=O)[nH]c(SCC)n1`, the activation is 11.7% (active).

Regarding `CCn1c(SCC(=O)NNC(=O)c2ccco2)nnc1-c1ccco1`, the activation is -0.46% (inactive).

`CC1(C)CC(=O)c2sc(NC(=O)Cc3cccs3)nc2C1`: the activation is 4.44% (inactive).

Take `COc1ccc(NC(=O)CSc2ccc3c4c(cccc24)C(=O)c2ccccc2-3)cc1`: the activation was 19.2% (active).

`CCN(CC)c1ccc(/C=c2\sc3nc4ccccc4n3c2=O)c(O)c1`: the activation is 41.3% (active).

For the compound `COc1ccc(C2C(C(=O)c3cccs3)=C(O)C(=O)N2c2nncs2)cc1` (stereo unspecified), the activation was 20.1% (active).

Take `COC(=O)c1cc(NC(=O)c2ccccc2)c(=O)oc1C/C=N\OCc1ccc(Cl)cc1Cl`: the activation is 3.6% (inactive).

For `O=C(/C=C/c1cn(CC(O)CN2CCCCC2)c2ccccc12)c1cccs1` (stereo unspecified), the activation is 55.5% (active).

`CCOc1ccccc1N1CCN(CC(=O)N(CC(C)C)c2c(N)n(CC(C)C)c(=O)[nH]c2=O)CC1`: the activation is 35.3% (active).

As to `CCc1ccc(/C=N/n2c(C)cc(C)c(C#N)c2=O)cc1`, the activation was 7.16% (inactive).

On to `Cc1[nH]c2ccccc2c1/C=C/c1cc[n+](C)cc1`, for which the activation is 11.9% (active).

In the case of `Cn1nc(NC(=O)C2CCC2C(=O)O)c2c(F)cccc21` (stereo unspecified), the activation is 52.9% (active).

Turning to `CC(=O)NC(Cc1ccc(F)c(F)c1)C(=O)NC1CCN(S(=O)(=O)c2ccc(C)cc2)CC1` (stereo unspecified), the activation is 6.59% (inactive).

For the compound `COc1cc(/C=C2\CCC(C)C3=C(c4cc(OC)c(OC)c(OC)c4)C(C#N)=C(N)OC32)cc(OC)c1OC` (stereo unspecified), the activation was 36.4% (active).

With `CC1=Nc2ccccc2/C1=C/c1sc(=S)n(-c2cccc(C(=O)O)c2)c1O`, the activation was 13.1% (active).

Regarding `COC(=O)c1ccc(NC(=O)c2snnc2-c2ccccc2)cc1`, the activation is 11.7% (active).

For the compound `CCOc1ccc2ccccc2c1CNCCN1CCOCC1`, the activation was 27% (active).

Regarding `N#C/C(=C\c1ccc(-c2ccccc2C(=O)O)o1)c1nc2ccccc2[nH]1`, the activation was 14.2% (active).

`Cc1nc(NC(=O)C(Cl)Cl)sc1C(=O)N(C)C`: the activation was 8.86% (inactive).

With `CCn1c(=N)n(CC(O)c2ccccc2)c2ccccc21` (stereo unspecified), the activation is 9.44% (inactive).

With `O=C(Nc1ccc(Cl)cn1)C1CCN(S(=O)(=O)c2cccs2)CC1`, the activation was 242% (active).

For the compound `Cn1c(-c2ccc(C=O)s2)nc2c3ccccc3c3ccccc3c21`, the activation is 25.8% (active).

For `O=C(Nc1ccc(F)cc1)OCCN1CCN(Cc2ccccc2)CCC1=O`, the activation was 5.99% (inactive).

Turning to `Cc1ccc(N2C(=O)c3cccc4c(N)ccc(c34)C2=O)c2cccnc12`, the activation was 9.53% (inactive).

On to `CC(=O)c1ccc(NC(=O)CN2C(=O)/C(=C/C=C/c3ccccc3)SC2=S)cc1`, for which the activation was 13.7% (active).

With `COc1ccccc1/C=[N+](\[O-])C1SC(=S)N(C)C1(C)C` (stereo unspecified), the activation was 8.76% (inactive).

Take `CS/C(=N\S(=O)(=O)c1cccs1)Nc1cccc(Cl)c1C`: the activation is 61.5% (active).

Consider `COCCCNc1c2c3c(cccc3[nH]c1=O)C(=O)c1ccccc1-2`, for which the activation was 13.2% (active).

As to `COc1ccc(OC)c(/C=c2\sc3nc(-c4cccs4)nn3c2=O)c1`, the activation is 9.45% (inactive).

Take `COCCN1C(=O)/C(=C/c2ccc(N3CCCC3)cc2)SC1=S`: the activation was 15.2% (active).

As for `N#C/C(=C\N1CCN(Cc2ccc3c(c2)OCO3)CC1)c1nc2ccccc2s1`, the activation was 17.4% (active).

As for `COc1cccc(CNC(=O)CN(C)S(=O)(=O)c2cnc[nH]2)c1`, the activation was 151% (active).

Turning to `COCCn1c(SCC(=O)Nc2ccc(NC(=O)c3ccco3)c(OC)c2)nc2ccccc2c1=O`, the activation is 14.4% (active).

Turning to `CC1(c2cccc(Br)c2)NC(=O)NC1=O` (stereo unspecified), the activation was 52.2% (active).

As to `CC1CN(c2ccc(NS(=O)(=O)c3ccccc3)cc2C(=O)O)CC(C)O1` (stereo unspecified), the activation was 98.7% (active).

For the compound `CSCCC(NC(=O)c1ccccc1Cl)C(=O)N1CCC1` (stereo unspecified), the activation was 3.34% (inactive).

`N#CC(C#N)=C1C=C2C=C(N3CCOCC3)CCC2CC1` (stereo unspecified): the activation is -1.16% (inactive).

`Cc1oc(-c2ccccc2Cl)nc1CSc1nc2c(c(=O)[nH]1)CCC2`: the activation is 6.98% (inactive).

Take `CC(C)c1ccc(NS(=O)(=O)c2cccc3cccnc23)cc1`: the activation is 446% (active).

As to `N#C/C(=C\c1ccc(N2CCCCC2)o1)C(N)=O`, the activation was 11.6% (active).

On to `CCOCCCn1c(=NC(=O)c2cccs2)c(C#N)cc2c(=O)n3cccc(C)c3nc21`, for which the activation was 19% (active).

Consider `CCOc1ccc(NC(=O)C2CC(=O)N=C(N)S2)cc1` (stereo unspecified), for which the activation was 4.04% (inactive).

Take `N#Cc1cc(C(=O)c2cc(F)ccc2O)cn(-c2nccs2)c1=O`: the activation is 9.61% (inactive).

On to `CC(=O)c1cccc(-n2c(CCC(=O)O)ccc2-c2ccccc2)c1`, for which the activation was 7.99% (inactive).

On to `COc1ccc(N2C(=O)C3C(C2=O)C(C(=O)c2ccc(Cl)cc2)N2CCCC32)cc1` (stereo unspecified), for which the activation was 8.37% (inactive).

With `CC(C)(C)c1cc(NC(=O)c2cccc(S(=O)(=O)N3CCOCC3)c2)no1`, the activation was 23.5% (active).

Consider `Brc1ccc(C2=CC(c3ccco3)n3ncnc3N2)cc1` (stereo unspecified), for which the activation is 7.55% (inactive).

As to `COc1ccc(NC(=O)C(c2ccc(C)cc2)N(C)C(=O)Cc2cccs2)cc1` (stereo unspecified), the activation is 6.31% (inactive).

For the compound `Cc1ccc(-c2ccc(OC(=O)c3ccc(=O)[nH]c3)c(C)c2)cc1`, the activation was 28.2% (active).

For the compound `O=[N+]([O-])c1cc(-c2ccn[nH]2)ccc1Cl`, the activation is 10.1% (inactive).

In the case of `CCOc1cc(C2C3=C(CCCC3=O)N(C)C3=C2C(=O)CCC3)cc(Cl)c1O`, the activation was 6.5% (inactive).

As to `Cc1ccc(CNC(=O)c2cccc3c2C(=O)c2ccc(N4CCCCC4)cc2S3(=O)=O)cc1`, the activation was 6.7% (inactive).

For `CN(C)c1ccc(/C=C/c2nc3ccccc3c(=O)n2-c2ccc(C(=O)O)cc2)cc1`, the activation was 2.26% (inactive).

`NC(=O)c1c(N)sc2c1CCCCC2`: the activation was 7.59% (inactive).

For `O=C1/C(=C\c2cc(Cl)c(O)c(Cl)c2)SC(=S)N1Cc1ccccc1`, the activation is -1.15% (inactive).

As to `CCN(CC)c1ccc(/C=c2/sc3nnc(-c4ccccc4C)n3c2=O)cc1`, the activation is 12% (active).

With `O=C(O)c1cc(NCc2ccc(F)cc2)ccc1N1CCOCC1`, the activation is 91.3% (active).

On to `CN(C)c1ccc(/C=C2\NC(=S)N(Cc3ccccc3)C2=O)cc1`, for which the activation was 217% (active).

Regarding `CC(C)(C)c1ccc(C(=O)Nc2cccc3ncccc23)cc1`, the activation is 10.2% (inactive).

Consider `COC(=O)c1ccccc1NC(=O)[C@@H]1CCC(=O)N1C1OC(=O)c2c1ccc(OC)c2OC` (stereo partly specified), for which the activation was 3.55% (inactive).

For the compound `CCN(CC)c1ccc(/C=C/c2cc(-c3ccccc3)c3ccccc3n2)cc1`, the activation was 19.4% (active).

As for `Cc1ccc(-n2c(C)cc(C(=O)COC(=O)c3ccc[nH]c3=O)c2C)cc1`, the activation is 6.02% (inactive).

Take `CSC(=NCc1ccco1)NC#N`: the activation was 5.56% (inactive).

As to `COc1ccc(/C=N/NC(=O)C(Cc2c[nH]c3ccccc23)NC(=O)OCC(C)C)cc1[N+](=O)[O-]` (stereo unspecified), the activation was 7.99% (inactive).

Regarding `COc1cccc2c1C(=O)c1c(O)c3c(c(O)c1C2=O)CC(O)(C(=O)CO)CC3OC1CC(N(C)C)C(O)C(C)O1` (stereo unspecified), the activation was 211% (active).

Consider `COc1cc(NC(=O)CSc2nc3ccccc3n2-c2ccccc2)c(C)cc1[N+](=O)[O-]`, for which the activation is 6.07% (inactive).

As for `COc1ccc(NC(=O)CS(=O)(=O)c2cccc(Cl)c2)cc1`, the activation is 6.14% (inactive).

For `CC1C/C(=C/c2cccn2C)C(=O)/C(=C/c2cccn2C)C1` (stereo unspecified), the activation is 11.4% (inactive).

In the case of `COc1ccc(NC(=O)CCN2CCCC2)c(OC)c1`, the activation is 80.7% (active).

On to `COc1ccc(OC)c(NC(=O)NCCc2cccc(Cl)c2)c1`, for which the activation is 5.54% (inactive).

Take `O=S(=O)(c1ccc(NC(=S)Nc2ccccc2)cc1)N1CCOCC1`: the activation was 24.5% (active).

With `Nc1ccc(CCNc2ncnc3c2ncn3[C@@H]2O[C@H](CO)[C@@H](O)[C@H]2O)cc1`, the activation is 7.47% (inactive).

For `O=C(NCCCN1CCOCC1)C(=O)NCc1ccco1`, the activation was 9.34% (inactive).

For `CCn1c(=O)c(C(=O)CN2CCCc3ccccc32)c(N)n(Cc2ccccc2)c1=O`, the activation is 60% (active).

Regarding `COc1ccc(/C(O)=C2\C(=O)C(=O)N(Cc3ccco3)C2c2cc(OC)ccc2OC)cc1` (stereo unspecified), the activation was 10.9% (inactive).

Regarding `COc1ccc(-c2nn(-c3ccccc3)cc2/C=N/NC(N)=S)cc1OC`, the activation was 29% (active).

For `COc1ccc(-c2noc(CCC(=O)NCCc3ccccc3)n2)cc1`, the activation is 10.9% (inactive).

Regarding `CC(=O)c1cc(NC(=O)c2ccccc2)c(=O)oc1/C=C/N(C)C`, the activation was 11.2% (inactive).

For `CC(C)CSC1=NSC2=NC(=O)/C(=C\c3coc4ccccc4c3=O)C(=N)N12`, the activation is 45.1% (active).

On to `Cc1ccccc1-n1c(O)c(/C=C/C=Nc2ccccc2)c(=O)[nH]c1=O`, for which the activation was 19.4% (active).

As to `C[n+]1ccc(/C=C/c2c[nH]c3ccc(F)cc23)cc1`, the activation is 5.69% (inactive).

As to `COC1=CC2(O)CCCC2=CC1=O` (stereo unspecified), the activation is 6.42% (inactive).

Turning to `COc1ccc(C(=O)/C=C/c2ccc(N(C)C)cc2)c(OC)c1`, the activation is 7.89% (inactive).

As to `CCOC(=O)N1CCC(NC(=O)c2cccs2)CC1`, the activation is 6.98% (inactive).

For the compound `COc1ccc(OC)c(C2C3CN(C(C)C)CC=C3C(C#N)=C(N)C2(C#N)C#N)c1` (stereo unspecified), the activation is 17.8% (active).

On to `Cn1c(C(=O)NCCCN2CCCCCC2)cc2c(=O)n(C)c3ccccc3c21`, for which the activation is 18.9% (active).

`CCOC(=O)c1c(C#N)c(SCC(=O)Nc2ccc(OC)cc2)nc2c1CN(CC)CC2`: the activation was 78.6% (active).

For the compound `N=c1oc2ccccc2cc1-c1nc(-c2ccccc2)cs1`, the activation was 4.19% (inactive).

Consider `Cc1ccnc(N2C(=O)c3cccc4c([N+](=O)[O-])ccc(c34)C2=O)c1`, for which the activation is 16.1% (active).

As to `O=C(COC(=O)Cn1cnc2ccccc21)Nc1cccc2c1C(=O)c1ccccc1C2=O`, the activation was 25.4% (active).

`CC(C)CN1CCC(C(=O)N2CCN(c3ccccc3F)CC2)CC1`: the activation is 4.79% (inactive).

As for `O=C(CNCc1cccs1)Nc1cc(S(=O)(=O)N2CCCC2)ccc1Cl`, the activation was 17.9% (active).

In the case of `COc1ccc2[nH]c3c(c2c1)CCN1C(=O)C(CC(=O)NCCCn2ccnc2)C[C@H](C(=O)N2CCCCC2)[C@@]31C` (stereo partly specified), the activation is 6.39% (inactive).

As for `CCOC(=O)N1CCC(Nc2nc3ccccc3nc2NS(=O)(=O)c2ccc(Cl)cc2)CC1`, the activation was 11.1% (inactive).

`CN(C)c1ccc(/C=C2\SC(=S)N(Nc3ncc(C(F)(F)F)cc3Cl)C2=O)cc1`: the activation was 7.16% (inactive).
